Measured values reported in ChEMBL document CHEMBL2321826, “Synthesis and antibacterial evaluation of rhodanine-based 5-aryloxy pyrazoles against selected methicillin resistant and quinolone-resistant Staphylococcus aureus (MRSA and QRSA)” (Eur J Med Chem, 2013).
In brackets after ≈: the same amount, converted by molar mass.

Columns and labels:
Staphylococcus aureus [1] = assay: Antibacterial activity against methicillin-resistant Staphylococcus aureus assessed as bacterial growth inhibition measured during 24 hrs incubation at 37 degC by two-fold serial dilution technique; format: functional
In short: (§1)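 Clinical isolates grown to mid-log phase in Mueller-Hinton broth, diluted 1000-fold, inoculated at 10⁵ CFU/mL in MHB in 96-well microtiter plates. Two-fold serial dilutions gave final concentrations of […]. Oxacillin and norfloxacin were the positive controls. Growth was read as absorbance at 650 nm. MIC is the lowest concentration giving complete growth inhibition.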

Staphylococcus aureus [2] = assay: Antibacterial activity against methicillin-resistant Staphylococcus aureus CCARM 3506 assessed as bacterial growth inhibition measured during 24 hrs incubation at 37 degC by two-fold serial dilution technique; format: functional; conditions: CCARM 3506, 24 h; in short: as §1
HeLa [3] = assay: Cytotoxicity against human HeLa cells assessed as cell growth inhibition at 2 ug/ml measured after 48 hrs by MTT assay; format: cell-based
Staphylococcus aureus [4] = assay: Antibacterial activity against quinolone-resistant Staphylococcus aureus CCARM 3505 assessed as bacterial growth inhibition measured during 24 hrs incubation at 37 degC by two-fold serial dilution technique; format: functional; conditions: CCARM 3505, 24 h; in short: as §1
Staphylococcus aureus [5] = assay: Antibacterial activity against quinolone-resistant Staphylococcus aureus CCARM 3519 assessed as bacterial growth inhibition measured during 24 hrs incubation at 37 degC by two-fold serial dilution technique; format: functional; conditions: CCARM 3519, 24 h; in short: as §1
HeLa [6] = assay: Cytotoxicity against human HeLa cells assessed as cell growth inhibition measured after 48 hrs by MTT assay; format: cell-based
In short: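 HeLa cells grown in DMEM with 10% FBS and penicillin-streptomycin (100 U/mL) at 37 °C in 5% CO2. Cells were split with trypsin at 80-90% confluence and used at passage 3. About 1×10⁴ cells/well were seeded and left overnight to attach. Cells were exposed to compounds for 48 h, then given MTT (5 mg/mL in PBS stock) for 4 h. Medium was removed and formazan read.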

Staphylococcus aureus [7] = assay: Antibacterial activity against methicillin-resistant Staphylococcus aureus CCARM 3167 assessed as bacterial growth inhibition measured during 24 hrs incubation at 37 degC by two-fold serial dilution technique; format: functional; conditions: CCARM 3167, 24 h; in short: as §1
HeLa [8] = assay: Cytotoxicity against human HeLa cells assessed as cell growth inhibition at 4 ug/ml measured after 48 hrs by MTT assay; format: cell-based
Staphylococcus aureus [9] = assay: Ratio of oxacillin MIC to compound MIC for Staphylococcus aureus CCARM 3167; format: functional
Staphylococcus aureus [10] = assay: Ratio of norfloxacin MIC to compound MIC for Staphylococcus aureus CCARM 3167; format: functional
HeLa [11] = assay: Cytotoxicity against human HeLa cells assessed as cell growth inhibition at 1 ug/ml measured after 48 hrs by MTT assay; format: cell-based

SMILES | MIC (Staphylococcus aureus [1]) [µg/mL] | MIC (Staphylococcus aureus [2]) [µg/mL] | Activity (HeLa [3]) | MIC (Staphylococcus aureus [4]) [µg/mL] | MIC (Staphylococcus aureus [5]) [µg/mL] | IC50 (HeLa [6]) [µg/mL] | MIC (Staphylococcus aureus [7]) [µg/mL] | Activity (HeLa [8]) | Ratio (Staphylococcus aureus [9]) | Ratio (Staphylococcus aureus [10]) | Activity (HeLa [11])
O=C(O)CN1C(=O)/C(=C/c2cn(-c3ccccc3)nc2-c2ccc(Cl)cc2Cl)SC1=S | 4 (≈ 8.16 µM) | – | – | – | – | – | – | – | – | – | –
Cc1nn(-c2ccccc2)c(Oc2ccc(Br)cc2)c1/C=C1\SC(=S)N([C@@H](CC(C)C)C(=O)O)C1=O | – | 4 (≈ 6.82 µM) | Non-toxic | 4 (≈ 6.82 µM) | 4 (≈ 6.82 µM) | 12.3 (≈ 21 µM) | 4 (≈ 6.82 µM) | – | – | – | –
Cc1nn(-c2ccccc2)c(Oc2ccc(Cl)cc2Cl)c1/C=C1\SC(=S)N([C@H](C(=O)O)C(C)C)C1=O | – | 4 (≈ 7.11 µM) | – | 4 (≈ 7.11 µM) | 4 (≈ 7.11 µM) | 10.4 (≈ 18.5 µM) | 4 (≈ 7.11 µM) | Non-toxic | – | – | –
CCC(C)[C@@H](C(=O)O)N1C(=O)/C(=C/c2c(C)nn(-c3ccccc3)c2Oc2ccc(Cl)cc2Cl)SC1=S (stereo not given in full) | – | 1 (≈ 1.73 µM) | – | 2 (≈ 3.47 µM) | 2 (≈ 3.47 µM) | 6.43 (≈ 11.2 µM) | 1 (≈ 1.73 µM) | – | 64 | 8 | Non-toxic
Cc1nn(-c2ccccc2)c(Oc2c(Cl)cccc2Cl)c1/C=C1\SC(=S)N(CC(=O)O)C1=O | – | 32 (≈ 61.5 µM) | – | 32 (≈ 61.5 µM) | 32 (≈ 61.5 µM) | – | 32 (≈ 61.5 µM) | – | – | – | –
Cc1nn(-c2ccccc2)c(Oc2ccc(Cl)cc2Cl)c1/C=C1\SC(=S)N(CC(=O)O)C1=O | – | 8 (≈ 15.4 µM) | – | 8 (≈ 15.4 µM) | 8 (≈ 15.4 µM) | – | 4 (≈ 7.69 µM) | – | – | – | –
Cc1nn(-c2ccccc2)c(Oc2ccccc2Cl)c1/C=C1\SC(=S)N(CC(=O)O)C1=O | – | 16 (≈ 32.9 µM) | – | 32 (≈ 65.8 µM) | 16 (≈ 32.9 µM) | – | 16 (≈ 32.9 µM) | – | – | – | –
Cc1nn(-c2ccccc2)c(Oc2cccc(Cl)c2)c1/C=C1\SC(=S)N(CC(=O)O)C1=O | – | 16 (≈ 32.9 µM) | – | 8 (≈ 16.5 µM) | 16 (≈ 32.9 µM) | – | 16 (≈ 32.9 µM) | – | – | – | –
CCn1cc(C(=O)O)c(=O)c2cc(F)c(N3CCNCC3)cc21 [NORFLOXACIN] | – | 4 (≈ 12.5 µM) | – | > 64 | > 64 | – | 8 (≈ 25.1 µM) | – | – | – | –
Cc1onc(-c2ccccc2)c1C(=O)N[C@@H]1C(=O)N2[C@@H]1SC(C)(C)[C@@H]2C(=O)O [OXACILLIN] | – | > 64 | – | 1 (≈ 2.49 µM) | 1 (≈ 2.49 µM) | – | > 64 | – | – | – | –
